{"data": "Measured values gathered from unrelated publications", "observed": "cell growth or viability", "note": "Compare with care: the assays were run in different laboratories."}
{"SMILES": "O=C1CCC(N2C(=O)c3cccc4c(Cc5cnn(C6CCN(C(=O)CO)CC6)c5)ccc2c34)C(=O)N1 (stereo not shown)", "cell line": "NCI-H929", "IC50": "0.16 nM"}
{"SMILES": "COc1cccc(NC(=O)Nc2nc3cc(-c4ccc5ncn(CC(=O)N6CCOCC6)c(=O)c5c4)ccc3s2)c1", "cell line": "PC-9", "assay": "MTT", "conditions": "72 h", "IC50": "> 20000 nM"}
{"SMILES": "Cc1sc2c(c1C)C(c1ccc(Cl)cc1)=N[C@@H](CC(=O)NCCCCNC(=O)COc1cccc3c1C(=O)N(C1CCC(=O)NC1=O)C3=O)c1nnc(C)n1-2 (stereo partly shown)", "cell line": "AGS", "assay": "CCK-8", "conditions": "72 h", "IC50": "5120 nM"}
{"SMILES": "COc1ccc(Nc2ncnc3c2ncn3Cc2ccc(C(=O)NO)cc2)cc1", "cell line": "Raji", "assay": "MTT", "conditions": "72 h", "IC50": "430 nM"}
{"SMILES": "COc1cccc(NC(=O)Nc2nc3cc(-c4ccc5ncn(CCC6CCCCC6)c(=O)c5c4)ccc3s2)c1", "cell line": "PC-9", "assay": "MTT", "conditions": "72 h", "IC50": "> 20000 nM"}
{"SMILES": "COc1cc(C2C3=C(COC3=O)N(CCO)c3cc4c(cc32)CCC4)cc(OC)c1OC (stereo not shown)", "cell line": "EMT6", "assay": "ATP luminescence", "conditions": "48 h", "IC50": "180 nM"}
{"SMILES": "O=C(Nc1cccc(F)c1)Nc1nc2cc(-c3ccc4ncn(Cc5ccccc5)c(=O)c4c3)ccc2s1", "cell line": "PC-9", "assay": "MTT", "conditions": "72 h", "IC50": "> 20000 nM"}
{"SMILES": "O=C(NO)c1ccc(Cn2cnc3c(Nc4ccc(Br)cc4F)ncnc32)cc1", "cell line": "Raji", "assay": "MTT", "conditions": "72 h", "IC50": "230 nM"}
{"SMILES": "CN1CCC(NC2CCc3[nH]c4c(C(N)=O)ccc(-c5ccccc5Cl)c4c3C2)CC1 (stereo not shown)", "cell line": "DOHH-2", "conditions": "96 h", "IC50": "24.7 nM"}
{"SMILES": "CCNC(=O)Nc1nc2cc(-c3ccc4ncn(Cc5ccccc5)c(=O)c4c3)ccc2s1", "cell line": "PC-9", "assay": "MTT", "conditions": "72 h", "IC50": "> 20000 nM"}
{"SMILES": "O=C1CCC(N2C(=O)c3cccc4c(Cc5cnn(C6CCN(C(=O)CS)CC6)c5)ccc2c34)C(=O)N1 (stereo not shown)", "cell line": "NCI-H929", "IC50": "1.23 nM"}
{"SMILES": "CCCc1cc2cc(-n3nc(C)c4c3CC(C)(C)CC4=O)cc(N3CCC(O)CC3)c2c(=O)[nH]1", "cell line": "SK-OV-3", "assay": "MTS", "IC50": "2980 nM"}
{"SMILES": "Nc1ccccc1NC(=O)c1ccc(Cn2cnc3c(Nc4ccc(Br)cc4F)ncnc32)cc1", "cell line": "Raji", "assay": "MTT", "conditions": "72 h", "IC50": "120 nM"}
{"SMILES": "O=C(Nc1ccc(C(F)(F)F)cc1)Nc1nc2cc(-c3ccc4ncn(CCN5CCOCC5)c(=O)c4c3)ccc2s1", "cell line": "PC-9", "assay": "MTT", "conditions": "72 h", "IC50": "> 20000 nM"}
{"SMILES": "O=C1CCC(N2C(=O)c3cccc4c(Cc5cnn(C6CCN(C(=O)C7(O)CC7)CC6)c5)ccc2c34)C(=O)N1 (stereo not shown)", "cell line": "NCI-H929", "IC50": "0.09 nM"}
{"SMILES": "COc1ccc(Nc2ncnc3c2ncn3Cc2ccc(C(=O)Nc3ccccc3N)cc2)cc1", "cell line": "Raji", "assay": "MTT", "conditions": "72 h", "IC50": "11000 nM"}
{"SMILES": "O=C1C(=Nc2ccc(Cl)cc2Br)c2ccccc2N1Cc1ccc(Br)cc1", "cell line": "HCT-116", "assay": "MTT", "conditions": "48 h", "IC50": "600 nM"}
{"SMILES": "Cc1nc(Nc2ncc(C(=O)Nc3c(C)cccc3Cl)s2)cc(N2CC[C@H](O)C2)n1", "cell line": "JVM13", "assay": "ATP luminescence", "conditions": "72 h", "IC50": "> 10000 nM"}
{"SMILES": "O=C1CCC(N2C(=O)c3cccc4c(Cn5cc(C6CCNCC6)nn5)ccc2c34)C(=O)N1 (stereo not shown)", "cell line": "NCI-H929", "IC50": "6.21 nM"}
{"SMILES": "CN(C)CCn1cnc2ccc(-c3ccc4sc(NC(=O)Nc5ccc(F)cc5)nc4c3)cc2c1=O", "cell line": "PC-9", "assay": "MTT", "conditions": "72 h", "IC50": "4870 nM"}
{"SMILES": "O=C1CC[C@H](N2C(=O)c3cccc4c(Cc5ccc(CN6CCOCC6)cc5)ccc2c34)C(=O)N1", "cell line": "NCI-H929", "IC50": "0.06 nM"}
{"SMILES": "O=C1C(=Nc2ccccc2Br)c2ccccc2N1Cc1ccccc1", "cell line": "HCT-116", "assay": "MTT", "conditions": "48 h", "IC50": "1100 nM"}
